{"data": "Measured values pooled from the literature", "target": "Aurora kinase A (AURKA, Homo sapiens, UniProt O14965)", "Residues used in one study (O14965 1-403)": "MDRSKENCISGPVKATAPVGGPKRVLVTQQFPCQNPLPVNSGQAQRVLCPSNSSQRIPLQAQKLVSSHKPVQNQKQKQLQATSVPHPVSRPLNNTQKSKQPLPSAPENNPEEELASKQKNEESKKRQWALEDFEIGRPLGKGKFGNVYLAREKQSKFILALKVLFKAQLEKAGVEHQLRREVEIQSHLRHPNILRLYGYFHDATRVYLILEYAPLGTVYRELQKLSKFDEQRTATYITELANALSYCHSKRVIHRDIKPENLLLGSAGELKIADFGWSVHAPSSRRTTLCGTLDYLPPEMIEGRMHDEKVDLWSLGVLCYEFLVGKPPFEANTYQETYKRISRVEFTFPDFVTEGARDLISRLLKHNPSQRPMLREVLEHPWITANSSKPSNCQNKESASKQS", "note": "Lines come from different studies, so protocols differ."}
{"Compound": "CS(=O)(=O)NCC[C@H](NC(=O)c1cncc2c1cnn2-c1ccc(F)cc1)c1ccnc(S(C)(=O)=O)c1", "test": "cell-free assay, competition with immobilised ligand", "setting": "1 µM", "remaining binding [%]": 100}
{"Compound": "C[C@@H]1CN(c2ccc3ncc(-c4ccc5[nH]nc(C6CC6)c5c4)n3n2)C[C@H](C)O1", "test": "binding, competition with immobilised ligand", "setting": "50 nM", "remaining binding [%]": 87}
{"Compound": "N[C@H]1CCN(c2nccc(-c3cnn4ncccc34)n2)C1", "test": "binding", "setting": "1 µM", "remaining binding [%]": 97}
{"Compound": "c1cncc(-c2cccc(Nc3nccc(NC4CCCCC4)n3)c2)c1", "test": "binding, competition with immobilised ligand", "setting": "10 µM", "remaining binding [%]": 5.9}
{"Compound": "CN(C(=O)c1ccccc1)c1cc(N(C)c2ccc3c(c2)CCc2ccc(C(=O)NCCN4CCOCC4)cc2C3=O)ccc1F", "test": "cell-free assay, competition with immobilised ligand", "setting": "1 µM", "remaining binding [%]": 100}
{"Compound": "COc1ncc2cc3ccccc3nc2c1C#N", "test": "cell-free assay, competition with immobilised ligand", "setting": "5 µM", "remaining binding [%]": 100}
{"Compound": "C[C@H]1CCN(c2nccc(-c3cnn4ncccc34)n2)C1", "test": "binding", "setting": "1 µM", "remaining binding [%]": 91}
{"Compound": "FC(F)(F)Oc1cccc(-c2cnc3ccc(-c4ccncc4)nn23)c1", "test": "cell-free assay, competition with immobilised ligand", "setting": "5 µM", "remaining binding [%]": 91}
{"Compound": "COc1ccnn2ncc(-c3ccnc(N(C)C)n3)c12", "test": "binding", "setting": "1 µM", "remaining binding [%]": 93}
{"Compound": "CCC(=O)N[C@H]1CC[C@@H](C(=O)N(C)c2ccc(-c3nc4ccccc4o3)cc2)C1", "test": "cell-free assay, competition with immobilised ligand", "setting": "1 µM", "remaining binding [%]": 43}
{"Compound": "CC1CCCN1c1nccc(-c2cnn3ncccc23)n1 (stereo not shown)", "test": "binding", "setting": "1 µM", "remaining binding [%]": 87}
{"Compound": "O=C(NCCCN1CCOCC1)c1ccc(Nc2nccc(-c3cc4ccccc4s3)n2)cc1", "test": "binding, competition with immobilised ligand", "setting": "1 µM", "remaining binding [%]": 55}
{"Compound": "O=C(Nc1c[nH]nc1C(=O)NC1CCNCC1)c1cc(F)cc(F)c1", "test": "binding, competition with immobilised ligand", "setting": "1 µM", "remaining binding [%]": 100}
{"Compound": "CN(CCCC(F)(F)F)c1nccc(-c2cnn3ncccc23)n1", "test": "binding", "setting": "1 µM", "remaining binding [%]": 90}
{"Compound": "O=C(NS(=O)(=O)c1ccc(NCC2CCOCC2)c([N+](=O)[O-])c1)c1ccc(N2CCN(Cc3ccc(C(F)(F)F)cc3-c3ccc(Cl)cc3)CC2)cc1Oc1cnc2[nH]ccc2c1", "test": "cell-free assay, competition with immobilised ligand", "setting": "1 µM", "remaining binding [%]": 96}
{"Compound": "O=C(c1ccc(Nc2nccc(-c3cc4ccccc4s3)n2)cc1)N1CCC(N2CCCC2)CC1", "test": "binding, competition with immobilised ligand", "setting": "1 µM", "remaining binding [%]": 33}
{"Compound": "Nc1ncc2c(n1)-c1c([nH]c3ccc(C#CC4CC4)cc13)CCCC2", "test": "binding, competition with immobilised ligand", "setting": "1 µM", "remaining binding [%]": 80}
{"Compound": "COCCOc1nc(-c2ccc(Cl)nc2)nc2c1CN(C(=O)c1ncn3ccccc13)CC2", "test": "cell-free assay, competition with immobilised ligand", "setting": "0.1 µM", "remaining binding [%]": 81}
{"Compound": "CNC(=O)[C@@H]1CC[C@@H](n2c(-c3ccc4cnccc4c3)nc3ccc(C(=O)NCc4cccc(C(N)=O)c4)cc32)C1", "test": "binding, competition with immobilised ligand", "setting": "1 µM", "remaining binding [%]": 100}
{"Compound": "Cc1cnc(Nc2ccc(C(=O)N3CCC(N4CCCC4)CC3)cc2)nc1-c1cc2ccccc2s1", "test": "binding, competition with immobilised ligand", "setting": "1 µM", "remaining binding [%]": 2}
{"Compound": "COc1cnc(Nc2cccc(S(N)(=O)=O)c2)nc1N1CCN(c2ccccc2)C(=O)C1", "test": "binding, competition with immobilised ligand", "setting": "1 µM", "remaining binding [%]": 80}
{"Compound": "FC(F)(F)c1ccc2c(c1)nc(-c1cccnc1)n2C1CC1", "test": "cell-free assay, competition with immobilised ligand", "setting": "1 µM", "remaining binding [%]": 98}
{"Compound": "CN(c1nccc(-c2cnn3ncccc23)n1)C1CC1", "test": "binding", "setting": "1 µM", "remaining binding [%]": 84}
{"Compound": "O=C(Nc1cccnn1)N1CC(C/C=C/c2cncc(Oc3ccc(C(F)(F)F)cn3)n2)C1", "test": "cell-free assay, competition with immobilised ligand", "setting": "1 µM", "remaining binding [%]": 100}
{"Compound": "CN(C)c1ncc(F)c(-c2cnn3ncccc23)n1", "test": "binding", "setting": "1 µM", "remaining binding [%]": 100}
